Data: ChEMBL document CHEMBL1125175, “Synthesis and DNA-binding properties of polyamine analogues” (J Med Chem, 1991)

Experiments:
Calf thymus DNA = test: Ability to displace ethidium bromide from calf thymus DNA; assay type: nucleic-acid assay, Bos taurus
In short: (§1)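 Fluorescence displacement. Ethidium bromide 1.6 μM final in 2 mM HEPES, 10 μM EDTA, 9.4 mM NaCl, pH 7.0, then DNA added at 2 μM final (DNA phosphate): calf thymus DNA, poly(dA-dT)·poly(dA-dT) or poly(dG-dC)·poly(dG-dC). Excitation 546 nm, emission 598 nm. Analogue titrated in aliquots. IC50 is the concentration halving ethidium–DNA fluorescence. Trial-to-trial variability generally <5%.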

HeLa [1] = test: Ability to cause aggregation of purified HeLa cell DNA; assay type: functional; settings: Homo sapiens
In short: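 HeLa DNA labelled via 3-day culture with 4 μCi [³H]thymidine, then phenol/chloroform extracted. 1.5 μg DNA (~20000 cpm) plus analogue at various concentrations in buffer of 25 mM Tris, 4.5 mM KCl, 3 mM MgCl₂, pH 7.6. Incubated 10 min at 37 °C, then centrifuged 2.5 min and supernatant counted.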

HeLa [2] = test: Ability to inhibit 50% growth of HeLa cells; assay type: functional, cell-based; settings: Homo sapiens
In short: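 HeLa cells grown 2 days, then counted to set the baseline. Analogues added in complete medium for a further 2 days, then cells counted. Growth increase compared with untreated controls. IC50 is the concentration giving a 50% decrease in growth relative to controls.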

Nucleic Acid [3] = test: Ability to displace ethidium bromide from double stranded synthetic poly (dG-dC); assay type: nucleic-acid assay; in short: as §1
Nucleic Acid [4] = test: Ability to displace ethidium bromide from double stranded synthetic Poly (dA-dT); assay type: nucleic-acid assay; in short: as §1

IC50 (Calf thymus DNA)	IC50 (HeLa [1])	IC50 (HeLa [2])	IC50 (Nucleic Acid [3])	IC50 (Nucleic Acid [4])	SMILES
15 µM	150 µM	200 µM	19.5 µM	3.9 µM	CCNCCCNCCCCCCCCNCCCNCC
13 µM	300 µM	15 µM	32 µM	4.2 µM	c1ccc(CNCCCNCCCCCCCCNCCCNCc2ccccc2)cc1
33 µM	400 µM	1 µM	26 µM	3.1 µM	c1ccc(CNCCCNCCCCCCCCCCNCCCNCc2ccccc2)cc1
31 µM	200 µM	10 µM	24.5 µM	2.9 µM	c1ccc(CNCCCNCCCCCCCCCNCCCNCc2ccccc2)cc1
5.5 µM	85 µM	60 µM	25 µM	10 µM	c1ccc(CNCCCNCCCCCCNCCCNCc2ccccc2)cc1
5 µM	250 µM	160 µM	–	–	NCCCNCCCc1ccc(CCCNCCCN)cc1
7.5 µM	100 µM	20 µM	12 µM	4.7 µM	c1ccc(CCCNCCCNCCCCCCCNCCCNCCCc2ccccc2)cc1
600 µM	> 8000 µM	2 µM	1600 µM	700 µM	c1ccc(CNCCNCCCCCCCCCCNCCNCc2ccccc2)cc1
12 µM	105 µM	> 500 µM	20 µM	3.4 µM	c1ccc(CNCCCCNCCCCCCCCNCCCCNCc2ccccc2)cc1
10 µM	95 µM	> 500 µM	20 µM	3.2 µM	c1ccc(CNCCCCNCCCCCCCNCCCCNCc2ccccc2)cc1
8 µM	85 µM	20 µM	10.7 µM	2.8 µM	c1ccc(CCNCCCNCCCCCCCNCCCNCCc2ccccc2)cc1
800 µM	2400 µM	75 µM	–	–	c1ccc(CNCCNCCCCCCNCCNCc2ccccc2)cc1
11 µM	200 µM	100 µM	20 µM	4 µM	CCNCCCNCCCCCCCNCCCNCC
12 µM	–	80 µM	22 µM	4.5 µM	c1ccc(CNCCCNCCCCCNCCCNCc2ccccc2)cc1
10 µM	40 µM	10 µM	17 µM	4.9 µM	c1ccc(CNCCCNCCCCNCCCNCc2ccccc2)cc1
80 µM	–	–	–	–	c1ccc(NCCCNCCCCCCCNCCCNc2ccccc2)cc1
130 µM	750 µM	20 µM	100 µM	40 µM	c1ccc(CNCCNCCCCCCCCNCCNCc2ccccc2)cc1
600 µM	600 µM	60 µM	316 µM	170 µM	c1ccc(CNCCNCCCCCCCNCCNCc2ccccc2)cc1

The next lines start with the compound.

SMILES	IC50 (Calf thymus DNA)	IC50 (HeLa [1])	IC50 (HeLa [2])	IC50 (Nucleic Acid [3])	IC50 (Nucleic Acid [4])
CCCCNCCCNCCCCCCCCNCCCNCCCC	20 µM	340 µM	> 500 µM	40 µM	4.2 µM
CCCNCCCNCCCCCCCCNCCCNCCC	17 µM	220 µM	> 500 µM	25 µM	3.8 µM
NCCCNCCCCCCCCNCCCN	4.9 µM	35 µM	50 µM	7.8 µM	3.8 µM
NCCCCSCCCN	1450 µM	> 15000 µM	350 µM	–	–
CC(N)CCNCCCCCCCCNCCC(C)N (configuration not stated)	7.5 µM	–	–	12.5 µM	4.2 µM
CC(CCN)NCCCCCCCCNC(C)CCN (configuration not stated)	7 µM	180 µM	100 µM	12.6 µM	3.6 µM
NCCCNCC(F)(F)CN	> 10000 µM	–	–	–	–
NCCCNCCCC(F)(F)NCCCN	140 µM	2500 µM	–	–	–
c1ccc(CNCCCNCCCCCCCNCCCNCc2ccccc2)cc1	6 µM	150 µM	5 µM	31 µM	4.6 µM
C=C(CNC)CNCCCCCCCCNCC(=C)CNC	19.1 µM	–	125 µM	30 µM	4.5 µM
CNCC(C)CNCCCCCCCNCC(C)CNC (configuration not stated)	12.8 µM	–	> 500 µM	20 µM	4.5 µM
NCCCNCC(F)(F)CCN	275 µM	3100 µM	150 µM	–	–
NCCCNCCCCCCCCCCNCCCN	8 µM	170 µM	10 µM	11 µM	4.2 µM
NCCCNCCCC1CCC(CCCNCCCN)CC1 (configuration not stated)	7.5 µM	–	90 µM	–	–
NCC(O)CNCCCCCCCCNCC(O)CN (configuration not stated)	5.2 µM	200 µM	–	27 µM	4.3 µM
NCC(=O)CNCCCCCCCCNCC(=O)CN	8.2 µM	400 µM	–	18 µM	10.5 µM

SMILES	IC50 (Calf thymus DNA)	IC50 (HeLa [1])	IC50 (HeLa [2])	IC50 (Nucleic Acid [3])	IC50 (Nucleic Acid [4])
NCCCNC(F)(F)CCCN	875 µM	7000 µM	–	900 µM	1000 µM
NCC(O)CNCCCCCCCNCC(O)CN (configuration not stated)	4.9 µM	110 µM	–	23 µM	4.5 µM
NCCCNCCCCCCCCCNCCCN	12 µM	–	30 µM	16 µM	4.5 µM
CNC(C)CCNCCCCCCCNCCC(C)NC (configuration not stated)	6.5 µM	100 µM	–	15 µM	5 µM
NCCCc1ccc(CCCN)cc1	400 µM	3000 µM	400 µM	–	–
NCCCNCCCCCCCNCCCN	3.8 µM	37 µM	200 µM	5.4 µM	2.6 µM
CCCNCCCNCCCCCCCNCCCNCCC	10 µM	250 µM	300 µM	20.5 µM	3.8 µM
CC(CN)CNCCCCCCCNCC(C)CN (configuration not stated)	8 µM	–	> 500 µM	10.5 µM	3 µM
CNCCCNCCCCCCCNCCCNC	6 µM	150 µM	500 µM	11 µM	3.5 µM
C/C=C(\CNC)CNCCCCCCCNC/C(=C/C)CNC	12 µM	–	> 500 µM	34.5 µM	5 µM
CNC/C(=C\Cl)CNCCCCCCCNC/C(=C/Cl)CNC	12 µM	–	125 µM	34.5 µM	5 µM
NCCCNCCCN [NORSPERMIDINE]	220 µM	3000 µM	100 µM	370 µM	140 µM
NCCCCN [PUTRESCINE]	4500 µM	12000 µM	8000 µM	5200 µM	5100 µM
NCCCCNCCCN [SPERMIDINE]	130 µM	1500 µM	100 µM	300 µM	110 µM
NCCCNCCCCNCCCN [SPERMINE]	4.3 µM	70 µM	50 µM	6 µM	2.8 µM
